Measurements gathered from unrelated publications.
Compare with care: the assays were run in different laboratories.
Target: Serine/threonine-protein kinase tousled-like 2 (TLK2, Homo sapiens, UniProt Q86UE8)

| Compound | read-out | action | method | concentration | quantity | value |
| --- | --- | --- | --- | --- | --- | --- |
| CN1CC(Oc2cnc(C#N)cc2-c2ccn3nc(NC(=O)C4CC4)cc3c2)C1 | enzyme activity | inhibitor | – | 1 µM | inhibition | 1% |
| CN(C)c1ncnc(-c2ccc3nc(Nc4cc(CN5CCN(C(=O)CC(F)(F)F)CC5)ccn4)[nH]c3c2)c1Cl | cell-free assay | – | competition with immobilised ligand | 1 µM | remaining binding | 100% |
| CCCCNc1ncc2c(-c3ccc(F)cc3)nn(C[C@H]3CC[C@H](N)CC3)c2n1 | target engagement in cells | inhibitor | chemoproteomics | 20 mM | inhibition | -20.7% |
| O=C(Nc1cnn(-c2csc(C(=O)NC3COC3)c2)c1)Nc1ccccc1Cl | enzyme activity | inhibitor | – | 5 µM | remaining activity | 99.1% |
| COc1ccc2cc(OCC3(C(=O)O)CN(C(=O)c4ccc(F)cc4)C3)ccc2c1 | cell-free assay | – | competition with immobilised ligand | 1 µM | remaining binding | 100% |
| O=C1Nc2ccc(Cl)cc2C1=Cc1cc(Cl)c(O)c(Cl)c1 | cell-free assay | – | – | 0.5 µM | remaining signal | 105% |
| CNC(=O)c1cc(Oc2ccc(NC(=O)Nc3ccc(Cl)c(C(F)(F)F)c3)cc2)ccn1 | enzyme activity | inhibitor | – | 10 µM | inhibition | -1% |
| C[C@@H](c1cccc(C#N)c1)n1cc(Cl)cc(C(N)=O)c1=N | cell-free assay | – | competition with immobilised ligand | 1 µM | remaining binding | 100% |
| C[S+]([O-])c1ccc(-c2nc(-c3ccncc3)c(-c3ccc(F)cc3)[nH]2)cc1 (centres unmarked) | cell-free assay | – | – | 0.5 µM | remaining signal | 96.5% |
| O=C(Nc1cnc(Oc2ccc(F)cc2)nc1)N1CCc2ncccc2[C@@H]1c1ccc(F)cc1 | cell-free assay | – | competition with immobilised ligand | 1 µM | remaining binding | 89% |
| COc1cccc2c(NCc3ccccc3)nc(-n3c(N)nc4ccccc43)nc12 | target engagement in cells | inhibitor | chemoproteomics | 20 mM | inhibition | -7.5% |
| O=C1NC(c2ccccn2)Sc2ccccc21 (centres unmarked) | cell-free assay | – | competition with immobilised ligand | 1 µM | remaining binding | 96% |
| Cc1sc(C(=O)NC2COC2)cc1-n1cc(NC(=O)Nc2c(F)cccc2Cl)cn1 | enzyme activity | inhibitor | – | 10 µM | remaining activity | 97.2% |
| O=C(Nc1cccnn1)N1CC(C/C=C/c2cncc(Oc3ccc(C(F)(F)F)cn3)n2)C1 | cell-free assay | – | competition with immobilised ligand | 1 µM | remaining binding | 100% |
| Oc1cccc(-c2nc(N3CCOCC3)c3oc4ncccc4c3n2)c1 | cell-free assay | – | – | 0.5 µM | remaining signal | 102% |
| Cc1ccc(C(=O)Nc2ccc(CN3CCN(C)CC3)c(C(F)(F)F)c2)cc1C#Cc1cnc2cccnn12 | enzyme activity | inhibitor | – | 23.5 nM | remaining activity | 100% |
| CC(C)(C)c1nc2c(s1)c1nc(N)ncc1c1ccc(NS(=O)(=O)c3c(F)cccc3F)c(F)c12 | enzyme activity | inhibitor | radiometric | 1 µM | remaining activity | 109% |
| Cc1ccc(C(=O)NCc2ccsc2)cc1C#Cc1cn(C(C)C)c2ncnc(N)c12 | enzyme activity | inhibitor | – | 1 µM | activity vs control | 97% |
| CCCOc1ccc(OC)c(F)c1C(=O)c1ccc(C(=O)N[C@@H]2CNC[C@H]2NC(=O)c2ccc3[nH]ncc3c2)cc1 | enzyme activity | inhibitor | – | 10 µM | remaining activity | 90% |
| Cc1cnc(NC2CCOCC2)nc1-n1cnc(C(=O)NC(CN)c2cc(F)cc(Cl)c2)c1 (centres unmarked) | enzyme activity | inhibitor | radiometric | 1 µM | remaining activity | 100% |
